Screening results (PubChem)
Many of the other results were omitted from the sample, so hits are more common in it than they were.
ROMK mod: ROMK potassium channel modulators, primary screen, cell-based, thallium flux, MLSMR library; 130,000 tested, 2% active; ATP-sensitive inward rectifier potassium channel 1 (Homo sapiens), P48048; B-score at 10 µM; Tet-inducible ROMK, thallium flux fluorescence; actives lie on both sides;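 active = signal ratio slope over the read window, or its plate-corrected B-score, at least 3 SD from the plate mean, either direction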;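 note: B-score of the F/F0 ratio slope over 7 to 12 s after thallium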
Target sequence (P48048 whole entry, looked up): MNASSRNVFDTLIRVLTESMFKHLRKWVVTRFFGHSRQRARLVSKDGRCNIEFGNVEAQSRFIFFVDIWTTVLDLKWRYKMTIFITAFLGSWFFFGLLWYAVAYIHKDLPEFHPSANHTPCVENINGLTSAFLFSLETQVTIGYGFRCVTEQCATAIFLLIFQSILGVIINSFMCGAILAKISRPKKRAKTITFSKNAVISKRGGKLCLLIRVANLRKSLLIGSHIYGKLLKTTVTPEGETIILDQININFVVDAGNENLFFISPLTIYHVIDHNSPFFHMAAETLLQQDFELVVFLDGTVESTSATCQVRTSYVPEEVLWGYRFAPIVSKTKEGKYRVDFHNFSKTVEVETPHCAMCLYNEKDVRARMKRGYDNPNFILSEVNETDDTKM
Calb biofilm kill: clotrimazole potentiators killing C. albicans biofilm, primary screen, 4-compound mixtures | C. albicans biofilm persisters + clotrimazole, fluorescence viability; primary screen in compound mixtures of four per well | 120,000 tested, 0.02% active | inhibition, % at 7.6 µM;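 active = inhibition above 30.3% in the primary screen of four-compound pools, then above 30% when the compound was retested; inconclusive = passed the primary limit but could not be retested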;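 note: compounds exposed to preformed 24 h biofilms for 48 h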
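Incubation: 24 h biofilm formation, then 48 h compound exposure, 37 °C | Material: C. albicans biofilms | Buffer or medium: RPMI/MOPS medium, pH 7.0 | Measured by: 2-h Alamar Blue fluorescence, 535/590 nm excitation/emission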
ROMK hit retest: ROMK channel modulator hit retest, confirmation, cell-based, thallium flux, duplicate, resupplied hits | shares compounds with ROMK mod | fluorescence ratio; hits give low values | normalized thallium flux (F/F0 slope) at 10 µM | 3,000 tested, 54% active;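 active = Flux at 10 µM at least 3 SD below or above vehicle control mean in one or both replicates; inconclusive = no clear call, values can overlap the other calls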
A number is an active result; – = inactive; ? = inconclusive; · = no result shown.

SMILES	ROMK mod	Calb biofilm kill	others
Cc1cc(N2CCOCC2)ccc1/C=C1\NC(=O)N(CC(=O)Nc2ccccc2C)C1=O	0.75	·	ROMK hit retest=?
C1CCCCCC(NCCN2CCNCC2)CCCCC1	·	–
CN(C)NC(=S)Nc1cccc(C(F)(F)F)c1	·	–
O=C(/C=C/c1ccc(O)cc1)c1ccccc1	·	–
Cc1nn(C)c(C)c1/C=C/C(=O)c1ccc(Cl)cc1Cl	–	–
CC1CCCC(C)N1CC(C)(C)NS(=O)(=O)c1ccc(Cl)cc1 (configuration not stated)	–	·
COc1ccc(N2C(=O)[C@H]3[C@@H](C2=O)C2c4ccccc4C=NN2[C@H]3C(=O)C(C)(C)C)cc1 (some centres not stated)	·	–
Nc1nc2ccccc2n1CCN1CCCC1	–	·
O=C1c2ccccc2C(=O)N1CCCCSc1nc2ccccc2c(=O)n1CCCN1CCOCC1	-3	–	ROMK hit retest=0.054
CCOC(=O)c1c(CSC(=N)N)n(-c2ccc(C)cc2)c2cc(Br)c(OC(C)=O)cc12	·	·	ROMK hit retest=0.045
CC(C)Cc1nc(N2CCN(C(=O)c3ccco3)CC2)c(C#N)c2c1CCC2	–	·	ROMK hit retest=0.067
CCc1[nH]nc2c1C(c1ccsc1)C(C#N)=C(N)O2 (configuration not stated)	-4.3	–	ROMK hit retest=0.063
COc1ccc(NC(=O)COc2ccc(/C=N/NC(=O)c3cccnc3)cc2OC)cc1	·	–
O=C(CCC1CCCCC1)NNC(=O)NC12CC3CC(CC(C3)C1)C2	-3.1	·	ROMK hit retest=–
Cc1cc(NC(=O)COC(=O)c2ccccc2[N+](=O)[O-])no1	–	–
CN(C)CC/C=C1\c2cc(F)ccc2CSc2ccccc21	-3.2	–	ROMK hit retest=0.061
N#CCCn1cc(C(=O)N2CCOCC2)c(-c2ccc3c(c2)OCCO3)n1	–	–
Cc1cc(O)ccc1Nc1nc2ccccc2nc1Nc1ccc(O)cc1C	–	·
C=C(C)COc1ccc(-c2[nH]ncc2-c2ccc(OC)c(OC)c2)c(O)c1	3.8	·	ROMK hit retest=–
COc1ccc(S(=O)(=O)N2CC(O)CC2C(=O)OCc2nc3sc(C)c(C)c3c(=O)[nH]2)cc1 (configuration not stated)	–	–
COc1ccc(OC)c2[nH]c(=O)c(CCNC(=O)Cc3cccs3)cc12	–	–
COc1ccc(N/N=C(\C#N)C(=N)SCc2ccccc2)cc1	·	–	ROMK hit retest=0.053
Cn1c(=O)c2[nH]c(-c3ccccc3Cl)c(O)c2n(C)c1=O	-3.9	–	ROMK hit retest=0.063
CC(C)c1ccc(CN(C)CC(O)c2ccccc2)cc1 (configuration not stated)	–	–
CCOC(=O)/C(=C/Nc1ccc(F)cc1)[N+](=O)[O-]	–	–
SMILES	ROMK mod	Calb biofilm kill	others
C=CCNC(=S)Nc1ccc2cn[nH]c2c1	·	–
CCCCn1c(N)c(N(CC)C(=O)C(c2ccccc2)c2ccccc2)c(=O)[nH]c1=O	–	–
Cc1cc(C)c(C(=O)COC(=O)c2cc([N+](=O)[O-])ccc2NCCO)cc1C	·	–
S=c1[nH]nc(-c2ccccn2)n1/N=C/c1ccc(-c2ccccc2Br)o1	–	–
CCCS(=O)(=O)c1c(S(=O)(=O)CCC)c2cnccn2c1C(=O)c1ccc(F)cc1	–	·
CC1(C(=O)NC(=S)N(CCC#N)c2ccccc2)CC1(Cl)Cl (configuration not stated)	–	·
O=c1[nH]c(CSc2ncnc3sc(-c4ccccc4)cc23)nc2ccccc12	·	–
O=C(CSc1ccccc1C(=O)NCc1ccccc1)NC1CCCCCCC1	·	–
Cc1cccc(-n2c3nc(=O)[nH]c(=O)c-3cc3cc([N+](=O)[O-])ccc32)c1	-2.8	–	ROMK hit retest=0.048
CCSc1nnc(CNC(=O)C23CC4CC(CC(C4)C2)C3)n1C1CCCCC1	·	–
Cc1cc(/C=N/NC(=O)c2ccncc2)c(C)n1-c1ccccc1	–	–
Cc1cc(N2CCOCC2)ccc1/C=C1\NC(=O)N(CC(=O)Nc2ccc(F)cc2)C1=O	–	–
CSc1nc(C)cc(OCC(=O)N/N=C/c2ccccc2O)n1	2.9	–	ROMK hit retest=–
CC(=O)Nc1cccc(Oc2ncnc3scc(-c4ccccc4)c23)c1	·	–	ROMK hit retest=0.061
CCOC(=O)CCNC(=O)c1ccccc1Br	·	·	ROMK hit retest=–
Cc1cccc2sc(N(CCCN(C)C)C(=O)CCc3ccccc3)nc12	-2.1	–	ROMK hit retest=0.064
Cn1cccc1/C=C1\SC(=S)N(NC(=O)c2ccccc2)C1=O	-2.7	–	ROMK hit retest=0.06
Cc1sc2ncn(CCn3cnc4sc(C)c(C)c4c3=O)c(=O)c2c1C	–	·
COc1ccccc1N1CCN(C(=O)CCCCCn2c(=O)[nH]c3ccsc3c2=O)CC1	–	–
COC(=O)c1cccc(NC(=S)N2CCN(c3ccccc3F)CC2)c1	–	–
CCN1CCN(CC(O)COc2ccc3c(c2)CCC3)CC1 (configuration not stated)	–	–
CCN(CC)CCCNC(=O)c1cc2c(-c3ccc(Cl)cc3)nn(C)c2s1	·	·	ROMK hit retest=0.059
O=C(c1cc([N+](=O)[O-])ccc1N1CCOCC1)N1CCCC1	–	–
COc1ccccc1-c1cc(C(F)(F)F)nc(S(=O)(=O)CCCC(=O)NC(C)C)n1	–	·
Cc1nn(Cc2ccccc2)c2c1C(c1ccncc1)C(C#N)=C(N)O2 (configuration not stated)	·	–
SMILES	ROMK mod	Calb biofilm kill	others
CCOc1ccc(NC(=O)CN(C)S(=O)(=O)c2ccc3c(c2)CCC(=O)N3)cc1	–	–
CC(=O)Nc1ccc(C(=O)N/C(=C\c2ccccc2)C(=O)Nc2cccc(C(=O)O)c2)cc1	·	–
Cc1c(-c2ccccc2)oc2c(C(=O)N3CCN(c4ccccc4F)CC3)cccc2c1=O	–	–
N=c1n(Cc2ccc(Cl)cc2)c2ccccc2n1CC(O)COc1ccccc1 (configuration not stated)	-4.2	–	ROMK hit retest=0.054
CN(CC(=O)Nc1ccccc1-c1ccccc1)Cc1ccccc1Cl	–	–
COc1ccc(NS(=O)(=O)c2ccc(N3CCOCC3)c(NC(=O)c3ccccc3Cl)c2)cc1	–	–
CC1CCN(c2ccccc2NC(=S)NC(=O)C(C)(C)C)CC1	–	–
C#CC[N+](C)(C)CCN1C(=O)C2C(c3ccccc3)C=CC(c3ccccc3)C2C1=O (configuration not stated)	–	–
COc1ccc(CCNC(=O)CSc2nn(-c3ccccc3)c(=S)s2)cc1	·	–
CCOC(=O)CSc1nc(-c2ccccc2)ns1	–	–
CCOC(=O)/C(=C/c1c(C)n(C)c2ccc([N+](=O)[O-])cc12)C(C)=O	-4.2	–	ROMK hit retest=0.046
C=Cc1ccc(CSc2cc(C)nc3nc(C)nn23)cc1	–	–
Cc1ccc(C(=O)OCC(=O)Nc2ccccc2)cc1NC(=O)c1ccco1	-5.4	·	ROMK hit retest=–
Cc1ccc(S(=O)(=O)N2CCCCC2)cc1NC(=O)COC(=O)Cc1cccc(C(F)(F)F)c1	-4	–	ROMK hit retest=0.063
CCOC(=O)c1ccc2nc(NC(=O)c3cccs3)sc2c1	·	·	ROMK hit retest=–
Cc1cc(/C=N/NC(=O)c2cccs2)c(C)n1-c1ccccc1	3.8	·	ROMK hit retest=–
CC(C)(C)c1[nH]nc2c1C(c1ccsc1)C(C#N)=C(N)O2 (configuration not stated)	–	–
NC(=S)N/N=C/c1c(O)ccc2ccccc12	–	–
COc1ccc(NC(=O)C2C3CC/C=C\CCC32)cc1 (configuration not stated)	·	–
COc1ccc2[nH]c(CN3CCN(CC(C)C)C(CCO)C3)c(C)c2c1 (configuration not stated)	–	–
